Measurements from paper PMC11068032 (Journal of medicinal chemistry, 2023).

Assays:
[1] = target: T1, α-crystallin (chaperone function domain of HSP27) (Bos taurus, UniProt P02470+P02510); assay: HSP27 chaperone activity assay; assay type: biochemical; conditions: for inhibition of in vitro chaperone function of HSP27: 10 μM (Figure 3), α-crystallin present; for interference with DTT-induced insulin aggregation: without chaperone protein, 10 μM or below
T1 sequence (P02470 1-173): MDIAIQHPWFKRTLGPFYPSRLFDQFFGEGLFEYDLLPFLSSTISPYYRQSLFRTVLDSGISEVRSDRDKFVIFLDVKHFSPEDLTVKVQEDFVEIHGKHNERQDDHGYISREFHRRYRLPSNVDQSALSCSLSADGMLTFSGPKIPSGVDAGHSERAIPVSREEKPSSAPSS
T1 sequence (P02510 1-175): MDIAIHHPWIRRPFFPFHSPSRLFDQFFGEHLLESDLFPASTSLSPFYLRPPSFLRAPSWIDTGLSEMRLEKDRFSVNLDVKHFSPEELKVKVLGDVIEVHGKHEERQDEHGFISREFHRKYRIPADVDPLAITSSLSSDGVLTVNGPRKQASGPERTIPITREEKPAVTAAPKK
Summary of the method: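 Chaperone assay: insulin (from 1 mg/mL stock) with α-crystallin, the HSP27 chaperone domain (from 5 mg/mL stock), and test compound in PBS. Preincubated 5 min at 37 °C, then aggregation started with DTT (from 1 M stock). A400 read every 3 min for up to 2 h. Controls were insulin with or without α-crystallin in 0.1% DMSO. Three independent experiments, each in triplicate; mean curves.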

Maximum-tolerated dose = assay type: in vivo; conditions: 100 mg/kg per day IP for 10 days; for body weight growth rate / hematology, profile of the blood / tissue staining (H&E) of kidney, spleen, lung, liver, and heart: vs control group
Summary of the method: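 Twelve C57BL/6 mice randomised into three groups (vehicle DMSO, or test compound in PBS), dosed IP daily and euthanised after 10 days. Body weight recorded daily. Nonfasted cardiac blood drawn immediately after euthanasia for automated haematology analysis. Heart, liver, spleen, lung and kidney rinsed in PBS, formalin-fixed, ethanol-dehydrated, xylene-cleared, paraffin-embedded and H&E-stained.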

[2] = test system: AR protein level in T98G cells; assay: AR downregulation in T98G cells by Western blotting; assay type: cell-based, human; conditions: for AR downregulation activity at 50 nM / AR downregulation activity at 100 nM: 12 h; for AR protein level: 25, 50, and 100 nM
Summary of the method: (§1)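 Cells in 6-well plates treated with test compound or DMSO (T98G screens at 100 or 50 nM for 12 h). Lysed in RIPA with protease inhibitors (10 min on ice), spun at 10,000g for 10 min, protein by BCA. 50 µg resolved on 10% SDS-PAGE, transferred to PVDF, blocked 2 h in 5% milk/TBS-T. Anti-AR or anti-AR-V7 primary overnight at 4 °C, secondary 60 min at RT, chemiluminescence. Band gray values quantified.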

AR-V7 in T98G cells = assay: Mutated AR; assay type: cell-based, human; conditions: Western blotting
Summary of the method: as §1

AR in T98G cells = assay: AR immunofluorescence assay in T98G cells; assay type: cell-based, human; conditions: 50 nM, 12 h, compared to the control
Summary of the method: (§2)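 Cells were grown on coverslips for 24 h, then given test compound at 50 nM for 12 h. Fixed in 4% paraformaldehyde (10 min), permeabilized with 0.1% Triton X-100 (10 min) and blocked in 1% BSA (30 min). Anti-AR primary 1 h, fluorescent secondary 1 h, nuclei stained with DAPI 1 µg/mL for 10 min, then imaged by fluorescence microscopy.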

AR in U87 cells = assay: AR immunofluorescence assay in U87 cells; assay type: cell-based, human; conditions: 50 nM, 12 h, compared to the control
Summary of the method: as §2

U87 xenograft tumor = U87 xenograft tumor model in nude mice; assay type: in vivo; conditions: for nude mice body weight / tumor size / tumor weight: 20 mg/kg IP every other day; for nude mice body weight / tumor size: 2 weeks; for tumor size / tumor weight / AR protein level in tumors: vs control; for tumor weight: end of experiment; for AR protein level in tumors: 20 mg/kg IP, Western blotting of tumor lysates
Summary of the method: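 Nude mice (5–6 weeks) received U87 cells (5 × 10^6 in PBS) subcutaneously into both flanks; n = 4/group, 8 tumors/group. At about 50 mm3, mice got vehicle (DMSO) or test compound 20 mg/kg in PBS IP three times weekly for 14 days. Calipers three times weekly, V = 2/3 d1 × d2², body weight recorded. At end: CO2 euthanasia, tumors weighed, two tumors per mouse pooled and homogenized in RIPA for AR blotting.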

[3] = test system: AR protein level in U87 cells; assay: AR downregulation in U87 cells by Western blotting; assay type: cell-based, human; conditions: 25, 50, and 100 nM
Summary of the method: as §1

[4] = test system: AR-overexpressed GBM cell lines U87 and T98G; assay type: cell-based, human; conditions: summary of Table 1
Summary of the method: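 MTT assay in T98G and U87 cells kept in RPMI1640 or DMEM with 10% FBS and penicillin/streptomycin at 37 °C, 5% CO2. MTT 1 mg/mL for 2 h at 37 °C, formazan dissolved in DMSO, A570 read. Eight replicates; IC50 by nonlinear regression.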

COc1ccc(OC)c(COc2cc(NC(=O)c3ccc4c(c3)OCO4)ccc2NS(C)(=O)=O)c1 [Compound 4, N-(3-((2,5-Dimethoxybenzyl)oxy)-4-(methylsulfonamido)phenyl)benzo[d][1,3]dioxole-5-carboxamide]
inhibition of in vitro chaperone function of HSP27 [1]: significantly inhibit | inhibition at 10 µM ([1]; read-out: inhibition of the chaperone function): > 50% | interference with DTT-induced insulin aggregation [1]: do not interfere | condition observation (signs of toxicity such as dehydration, acute pain, or distress) (Maximum-tolerated dose): do not show any sign of toxicity | body weight growth rate (Maximum-tolerated dose): no growth rate difference | hematology, profile of the blood (Maximum-tolerated dose): no change | tissue staining (H&E) of kidney, spleen, lung, liver, and heart (Maximum-tolerated dose): no substantial histological abnormalities | AR downregulation activity at 50 nM [2]: potent AR downregulation activity | AR downregulation activity at 100 nM [2]: significant AR downregulation activity | AR protein level [2]: significantly downregulate | mutated AR (AR-V7) level (AR-V7 in T98G cells): downregulate | fluorescence intensities of AR (AR in T98G cells): decreased | fluorescence intensities of AR (AR in U87 cells): decreased | nude mice body weight (U87 xenograft tumor): not affected | tumor size (U87 xenograft tumor): significantly decreased | tumor weight (U87 xenograft tumor): significantly decrease | AR protein level in tumors (U87 xenograft tumor): significantly decreased | AR protein level [3]: significantly downregulate

COc1ccc(OC)c(COc2cc(NC(=O)c3ccc([N+](=O)[O-])cc3)ccc2NS(C)(=O)=O)c1 [Compound 13, N-(3-((2,5-Dimethoxybenzyl)oxy)-4-(methylsulfonamido)phenyl)-4-nitrobenzamide]
AR downregulation activity at 100 nM [2]: significant AR downregulation activity

COc1ccc(OC)c(COc2cc(NC(=O)c3cccc(Br)c3)ccc2NS(C)(=O)=O)c1 [Compound 15, 3-Bromo-N-(3-((2,5-dimethoxybenzyl)oxy)-4-(methylsulfonamido)phenyl)benzamide]
AR downregulation activity at 100 nM [2]: significant AR downregulation activity

COc1ccc(OC)c(COc2cc(NC(=O)c3ccc(SC)cc3)ccc2NS(C)(=O)=O)c1 [Compound 19, N-(3-((2,5-Dimethoxybenzyl)oxy)-4-(methylsulfonamido)phenyl)-4-(methylthio)benzamide]
AR downregulation activity at 100 nM [2]: significant AR downregulation activity

COc1ccc(OC)c(COc2cc(NC(=O)c3ccc4ccccc4c3)ccc2NS(C)(=O)=O)c1 [Compound 26, N-(3-((2,5-Dimethoxybenzyl)oxy)-4-(methylsulfonamido)phenyl)-2-naphthamide]
inhibition of in vitro chaperone function of HSP27 [1]: significantly inhibit | interference with DTT-induced insulin aggregation [1]: do not interfere | condition observation (signs of toxicity such as dehydration, acute pain, or distress) (Maximum-tolerated dose): do not show any sign of toxicity | body weight growth rate (Maximum-tolerated dose): no growth rate difference | hematology, profile of the blood (Maximum-tolerated dose): no change | tissue staining (H&E) of kidney, spleen, lung, liver, and heart (Maximum-tolerated dose): no substantial histological abnormalities | AR downregulation activity at 50 nM [2]: potent AR downregulation activity | AR downregulation activity at 100 nM [2]: significant AR downregulation activity | AR protein level [2]: significantly downregulate | mutated AR (AR-V7) level (AR-V7 in T98G cells): downregulate | fluorescence intensities of AR (AR in T98G cells): decreased | fluorescence intensities of AR (AR in U87 cells): decreased | nude mice body weight (U87 xenograft tumor): not affected | tumor size (U87 xenograft tumor): significantly decreased | tumor weight (U87 xenograft tumor): significantly decrease | AR protein level in tumors (U87 xenograft tumor): significantly decreased | AR protein level [3]: significantly downregulate

CCCCCC(=O)Nc1ccc(NS(C)(=O)=O)c(OCc2cc(OC)ccc2OC)c1 [Compound 30, N-(3-((2,5-Dimethoxybenzyl)oxy)-4-(methylsulfonamido)phenyl)hexanamide]
activity in GBM cell growth inhibition (SAR wording) [4]: lower activity

COc1ccc(OC)c(COc2cc(NC(=O)c3ccc(OC(F)(F)F)cc3)ccc2NS(C)(=O)=O)c1 [Compound 33, N-(3-((2,5-Dimethoxybenzyl)oxy)-4-(methylsulfonamido)phenyl)-4-(trifluoromethoxy)benzamide]
AR downregulation activity at 100 nM [2]: significant AR downregulation activity

COc1ccc(OC)c(COc2cc(NC(=O)c3ccccc3C)ccc2NS(C)(=O)=O)c1 [Compound 34, N-(3-((2,5-Dimethoxybenzyl)oxy)-4-(methylsulfonamido)phenyl)-2-methylbenzamide]
AR downregulation activity at 100 nM [2]: significant AR downregulation activity

COc1ccc(OC)c(COc2cc(NC(=O)c3cccs3)ccc2NS(C)(=O)=O)c1 [Compound 35, N-(3-((2,5-Dimethoxybenzyl)oxy)-4-(methylsulfonamido)phenyl)thiophene-2-carboxamide]
AR downregulation activity at 100 nM [2]: significant AR downregulation activity | activity in GBM cell growth inhibition (SAR wording) [4]: lower activity

COc1ccc(OC)c(COc2cc(NC(=O)c3ccno3)ccc2NS(C)(=O)=O)c1 [Compound 36, N-(3-((2,5-Dimethoxybenzyl)oxy)-4-(methylsulfonamido)phenyl)isoxazole-5-carboxamide]
AR downregulation activity at 100 nM [2]: significant AR downregulation activity | activity in GBM cell growth inhibition (SAR wording) [4]: lower activity

COc1ccc(OC)c(COc2cc(NC(=O)CCCC(=O)Nc3ccc(NS(C)(=O)=O)c(OCc4cc(OC)ccc4OC)c3)ccc2NS(C)(=O)=O)c1 [Compound 37, N1,N5-Bis(3-((2,5-dimethoxybenzyl)oxy)-4-(methylsulfonamido)phenyl)glutaramide]
AR downregulation activity at 100 nM [2]: significant AR downregulation activity | activity in GBM cell growth inhibition (SAR wording) [4]: poor activity

COc1ccc(OC)c(COc2cc(NC(=O)COCC(=O)Nc3ccc(NS(C)(=O)=O)c(OCc4cc(OC)ccc4OC)c3)ccc2NS(C)(=O)=O)c1 [Compound 38, 2,2′-Oxybis(N-(3-((2,5-dimethoxybenzyl)oxy)-4-(methylsulfonamido)phenyl)acetamide)]
activity in GBM cell growth inhibition (SAR wording) [4]: poor activity

COc1ccc(OC)c(COc2cc(NC(=O)OCCOC(=O)Nc3ccc(NS(C)(=O)=O)c(OCc4cc(OC)ccc4OC)c3)ccc2NS(C)(=O)=O)c1 [Compound 39, Ethane-1,2-diylbis((3-((2,5-dimethoxybenzyl)oxy)-4-(methylsulfonamido)phenyl)carbamate)]
activity in GBM cell growth inhibition (SAR wording) [4]: poor activity

COc1ccc(OC)c(COc2cc(NC(=O)OCCOCCOCCOC(=O)Nc3ccc(NS(C)(=O)=O)c(OCc4cc(OC)ccc4OC)c3)ccc2NS(C)(=O)=O)c1 [Compound 40, (Ethane-1,2-diylbis(oxy))bis(ethane-2,1-diyl)bis((3-((2,5-dimethoxybenzyl)oxy)-4-(methylsulfonamido)phenyl)carbamate)]
activity in GBM cell growth inhibition (SAR wording) [4]: poor activity

COc1ccc(OC)c(COc2cc(NC(=O)c3ccc(NC(=O)COCC(=O)Nc4ccc(C(=O)Nc5ccc(NS(C)(=O)=O)c(OCc6cc(OC)ccc6OC)c5)cc4)cc3)ccc2NS(C)(=O)=O)c1 [Compound 42, 4,4′-((2,2′-Oxybis(acetyl))bis(azanediyl))bis(N-(3-((2,5-dimethoxybenzyl)oxy)-4-(methylsulfonamido)phenyl)benzamide)]
activity in GBM cell growth inhibition (SAR wording) [4]: poor activity
